Compound activity: PubChem BioAssay, several laboratories
Sampled rows, rich in hits. Any-hit rate of the full collection: about 3.7%.
SR-BI uptake up: activators of SR-BI mediated DiI-HDL uptake, primary screen, ldlA[mSR-BI] CHO cells, DiI fluorescence; activation, % at 12.5 µM; 3 h; 100 = double the neutral-control signal; hit rate 0.096% among 320,000;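 active means mean replicate activation of at least 60% and every replicate at or above 60%; inconclusive means mean or all-replicate condition met, but not both; inactive means mean below 60% and not all replicates reaching 60%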
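Assay system: CHO ldlA[mSR-BI] cells, LDL receptor-null, SR-BI overexpressing; medium: Ham's F12 with 0.5% BSA, HEPES 25 mM, pH 7.4; also added: DiI-HDL 10 µg/mL; timing: 3 h uptake period with compound, 37 °C; signal: DiI fluorescence, bottom read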
SR-BI DiI inh: inhibitors of SR-BI mediated HDL lipid uptake, primary screen, ldlA[mSR-BI] cells, fluorescence, single point; Scavenger receptor class B member 1 (Mus musculus), Q61009; ldlA[mSR-BI] CHO cells, DiI-HDL uptake fluorescence, 3 h; inhibition, % at 12.5 µM; hit rate 0.96% among 320,000; AID 488896, 2010;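 active means mean replicate inhibition of at least 70% and a set share of replicates each scoring 70 or more; inconclusive means meets just one of the two criteria; inactive means fails both criteria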
Target sequence (Q61009 whole entry, looked up): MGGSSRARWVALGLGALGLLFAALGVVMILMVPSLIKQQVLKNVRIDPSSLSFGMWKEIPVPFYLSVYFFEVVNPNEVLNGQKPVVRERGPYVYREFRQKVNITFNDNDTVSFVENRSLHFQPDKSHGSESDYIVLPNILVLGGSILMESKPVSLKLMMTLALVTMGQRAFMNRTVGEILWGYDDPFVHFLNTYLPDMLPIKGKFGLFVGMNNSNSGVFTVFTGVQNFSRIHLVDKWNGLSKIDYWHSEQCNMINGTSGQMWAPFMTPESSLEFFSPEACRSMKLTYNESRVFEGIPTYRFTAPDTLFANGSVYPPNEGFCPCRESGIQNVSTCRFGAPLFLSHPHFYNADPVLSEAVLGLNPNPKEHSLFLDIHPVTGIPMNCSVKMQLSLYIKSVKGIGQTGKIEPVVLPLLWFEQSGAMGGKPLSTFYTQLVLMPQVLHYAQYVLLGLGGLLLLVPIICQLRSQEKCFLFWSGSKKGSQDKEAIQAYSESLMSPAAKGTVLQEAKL
AHR act: AHR activators, primary screen, cell-based, luminescence, luciferase reporter, human. hit rate 2.5% among 320,000. AHR-responsive luciferase reporter cells. activation, % at 5 µM; in the data active means activation above about 47%
GASC-1 inh: inhibitors of GASC-1 histone demethylase, primary screen, biochemical, fluorescence, DELFIA europium | Lysine-specific demethylase 4C (Homo sapiens), Q9H3R0 | GST-JMJD2C(1-420) H3K9me3 demethylation | inhibition, % at 2.35 µM | hit rate 0.069% among 330,000;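 active means more than half of a compound's replicate wells show inhibition beyond 50%, single wells judged on their own value; inconclusive means some, but no more than half, of replicates pass 50% inhibition; inactive means no replicate passes 50% inhibition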;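 further: signal counts dimethyl H3K9 product captured on neutravidin plate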
FXN GAA850 act: FXN promoter activators, primary screen, cell-based, luciferase luminescence, HEK293 lucGAA850 | hit rate 0.56% among 360,000 | HEK293 lucGAA850 FXN promoter luciferase reporter, 24 h; percent of 10 µM SAHA response | activation, % at 6 µM;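 active means activation above the average of all compounds screened plus 3 SD, cutoff fixed separately per campaign, cut at about 7.5% in these data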
AHR act confirm: AHR activators, confirmation, cell-based, luminescence, luciferase reporter, human | shares compounds with AHR act | human cells, AHR-responsive luciferase reporter | activation, % at 9 µM | hit rate 87% among 2,300; in the data active means activation above about 49%;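 further: HepG2 hepatoma cells carrying a DRE-driven firefly luciferase reporter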
PXR act counter: human PXR activators, counter-screen for AHR activator project, cell-based, luciferase luminescence. shares compounds with AHR act. cell-based PXR reporter. activation, % at 11.6 µM. hit rate 88% among 2,300; in the data active means activation above about 11%;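 further: human hepatoma DPX-2 cells expressing full-length human PXR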
Hits are given with their value; n = inactive; u = inconclusive; x = no result given.

SMILES | SR-BI uptake up | SR-BI DiI inh | AHR act | GASC-1 inh | FXN GAA850 act | AHR act confirm | PXR act counter
Oc1oc(-c2ccccc2)nc1/C=N/c1nccs1 | n | n | 100 | n | n | 78 | x
Cc1csc(NC(=O)CSc2ccc3nnc(-c4ccncc4)n3n2)n1 | n | n | 92 | n | n | 65 | x
Cc1cccn2c(=O)c(C=O)c(N3CCN(c4ccccc4)CC3)nc12 | n | n | 95 | n | n | 81 | 65
COc1ccc(/C=C/c2nc(S(=O)(=O)c3ccccc3)c(NCCCN(C)C)o2)cc1OC | n | n | n | n | n | x | x
COc1cc(OC)c(OC)cc1C#N | n | n | n | n | n | x | x
CC(=O)n1c2ccccc2c2c1c1ccccc1n2C | n | n | 109 | n | n | 113 | 22
CC(=O)Nc1ccc2nc(NC(=O)c3ccco3)sc2c1 | n | n | 119 | n | n | 66 | 18
Cc1cc(-c2n[nH]c(=S)n2/N=C/c2c[nH]c3ccccc23)n[nH]1 | n | n | n | n | n | x | x
[O-]/[N+](=C/c1cccnc1)c1ccc(Br)cc1 | n | n | 93 | n | n | 117 | 18
Cc1ccc2nc(-c3ccc(-c4cccc(Cl)c4)cc3)c(NCc3ccccc3)n2c1 | n | n | 86.2 | n | n | n | 28.0
O=C(NC1CCCCC1)c1ccc2ccccc2c1O | x | x | x | x | n | x | x
Cn1cccc1C(=O)C(=O)Nc1cccc(Cl)c1Cl | n | n | 92 | n | n | 104 | 10
O=C(CCC(=O)NNc1nc2ccccc2c2nc(-c3ccccc3)nn12)NCCCN1CCOCC1 | n | n | 84 | n | n | 91 | 16
O=C(CSc1nncc(=O)[nH]1)Nc1cccc([N+](=O)[O-])c1 | n | n | n | n | n | x | x
COc1ccc(-c2[nH]c(-c3ccccc3)nc2SCC(=O)NCc2ccco2)cc1OC | n | n | 121 | n | n | 68 | 75
Fc1ccc(F)c(C2=NNC(=Nc3ccccc3F)SC2)c1 | n | n | 79 | n | n | 70 | 56
Fc1cccc2sc(Nc3nnc(-c4ccco4)o3)nc12 | n | n | 151 | n | n | 121 | 40
Cc1[nH]c2ccccc2c1N=Nc1cc(C(=O)O)cc(C(=O)O)c1 | n | n | n | n | n | x | x
CN1C(=O)/C(=C/c2ccccc2OCc2ccccc2F)NC1=S | n | n | 93.3 | n | n | 78.5 | 85.0
O=C(C=Cc1cccc(O)c1)c1ccccc1O | n | n | x | x | n | x | x
Nc1nc(Nc2ccccc2)nc(NCc2ccco2)c1[N+](=O)[O-] | n | n | n | n | n | x | x
Nc1ccc2nn(-c3ccc(F)cc3)nc2c1 | n | n | 106.5 | n | n | n | 14.2
O=C(/C=C/c1ccc(O)c(O)c1)OC(Cc1ccc(O)c(O)c1)C(=O)O (stereo not given) | n | n | n | u | n | x | x
COc1ccc2nnc(-c3ccc(C(F)(F)F)cc3)n2n1 | n | n | 81 | n | n | 105 | 18
COc1ccc(C2=NN(C(C#N)c3ccc(OC)c(OC)c3)C(c3ccccc3)C2)cc1 (stereo not given) | n | n | 107 | n | n | 74 | 21
SMILES | SR-BI uptake up | SR-BI DiI inh | AHR act | GASC-1 inh | FXN GAA850 act | AHR act confirm | PXR act counter
CCN(Cc1ccccc1)S(=O)(=O)CCNC(=O)c1ccccc1 | n | n | n | n | n | x | x
O=C1N/C(=N\N=C\c2ccco2)SC1Cc1ccccc1[N+](=O)[O-] (stereo not given) | x | x | 83.3 | n | n | 70.6 | 28.4
CCOc1c(OC(C)=O)ccc(/C=C/c2ccc3cccc(OC(C)=O)c3n2)c1[N+](=O)[O-] | n | n | n | n | n | x | x
O=C(NCCc1ccccc1)c1n[nH]c2ccccc12 | n | n | 101 | n | n | 103 | 71
Cc1cc2nn(-c3ccc(Cl)cc3)nc2cc1N | n | n | 81 | n | n | 192 | 24
Oc1ccc(/C=N/Nc2ccccc2)cc1 | n | n | n | n | n | x | x
O=C(Nc1nccs1)c1ccc(-c2ccc(Cl)cc2)o1 | n | n | 84 | n | n | n | 26
CCCCN1C(=O)C(CC(=O)NCc2cccc3ccccc23)CC(C(=O)N(CC)CC)=C1C (stereo not given) | x | x | x | x | n | x | x
O=C1CC(c2ccccc2)Sc2nc3ccccc3n21 (stereo not given) | n | n | n | n | n | x | x
CCOc1ccc2oc(C(=O)N(C)CCc3ccc(OC)c(OC)c3)c(C)c2c1 | n | n | n | n | n | x | x
COc1cccc2c(=O)c3cccc(N)c3[nH]c12 | n | n | 80 | n | n | 60 | x
COCCN1CCN(C(=O)c2cc(COc3cc(C)ccc3C)on2)CC1 | n | n | n | n | n | x | x
O=C(CCN1C(=O)c2ccccc2C1=O)Nc1ccc(-c2cn3ccsc3n2)cc1 | n | n | 101.7 | n | n | 124.7 | 24.9
COc1ccc(C(CNC(=O)CCNC(=O)c2ccccc2OC)N2CCCC2)cc1 (stereo not given) | n | n | n | n | n | x | x
CCCN(C(=O)C1=COCCO1)c1c(N)n(Cc2ccccc2)c(=O)[nH]c1=O | n | n | n | n | n | x | x
Cc1cccc(Nc2nc(N)c([N+](=O)[O-])c(N3CCOCC3)n2)c1 | n | n | n | n | n | x | x
Cc1ccc(-c2[nH]c3ccccc3c2SCCNC(=O)c2cc3ccccc3oc2=O)cc1 | n | n | n | n | n | x | x
COc1ccc(Nc2ncnc3ccc(Br)cc23)cc1OC | n | n | 86 | n | n | 72 | 18
CCOC(=O)C(=N/O)/C(C)=N/NC(C)=O | n | n | n | n | n | x | x
Cc1cc(C)n(CC(=O)c2ccccc2)c(=O)c1C#N | n | n | 100 | n | n | 105 | 22
O=C(COC(=O)c1n[nH]c2ccccc12)NCCc1ccccc1 | n | n | 98 | n | n | 91 | 19
CCC1(c2ccc(Cl)cc2)NC(=S)N(c2ccccc2)N1 (stereo not given) | n | n | 80 | n | n | 82 | 12
Nc1nc(/C=C/c2ccc(F)cc2)nc(-c2ccccc2O)n1 | n | n | 109 | n | n | 136 | 18
COc1cc(OC)cc(-c2nnc(SCC(=O)N3CCCCC3)o2)c1 | n | n | 82.8 | n | n | n | 71.6
C=CCn1c(COc2ccc(F)cc2)nnc1SC(C)C(=O)NCC1CCCO1 (stereo not given) | n | n | n | n | n | x | x
CC(C)C[C@@]12C(=O)N(c3cccc(Br)c3)C(=O)N1[C@H](c1ccc(Cl)cc1)[C@@H]1C(=O)N(C3CCCCC3)C(=O)[C@@H]12 | n | n | n | n | n | x | x
Cc1cccc(NC(=O)CSc2nnc([C@H](C)NC(=O)OC(C)(C)C)o2)c1C | n | n | n | n | n | x | x
COc1nc(Nc2ccc3c(c2)OCO3)nc(OC)n1 | n | n | 119 | n | n | 109 | 18
C[N+]1(CCOC(=O)C2(c3ccccc3)CCCC2)CCCCC1 | n | n | n | n | n | x | x
